Data on 62 compounds can be found in PubChem BioAssay AID1448 (The Scripps Research Institute Molecular Screening Center, 2008).

The campaign covered roughly 220,000 compounds. About 630 (0.29%) were called active. The list comes from a sample in which actives are over-represented; it also holds similar structures and randomly drawn compounds. Values without a mark were called inactive.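 The calls were made as follows: active = activation above its plate's cutoff, the mean activation of the plate's test wells plus 3 SD (cut at about 12% in these data); inactive = the rest.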

Sequence of Mucolipin-3 (Homo sapiens) (Q8TDD5 whole entry, looked up): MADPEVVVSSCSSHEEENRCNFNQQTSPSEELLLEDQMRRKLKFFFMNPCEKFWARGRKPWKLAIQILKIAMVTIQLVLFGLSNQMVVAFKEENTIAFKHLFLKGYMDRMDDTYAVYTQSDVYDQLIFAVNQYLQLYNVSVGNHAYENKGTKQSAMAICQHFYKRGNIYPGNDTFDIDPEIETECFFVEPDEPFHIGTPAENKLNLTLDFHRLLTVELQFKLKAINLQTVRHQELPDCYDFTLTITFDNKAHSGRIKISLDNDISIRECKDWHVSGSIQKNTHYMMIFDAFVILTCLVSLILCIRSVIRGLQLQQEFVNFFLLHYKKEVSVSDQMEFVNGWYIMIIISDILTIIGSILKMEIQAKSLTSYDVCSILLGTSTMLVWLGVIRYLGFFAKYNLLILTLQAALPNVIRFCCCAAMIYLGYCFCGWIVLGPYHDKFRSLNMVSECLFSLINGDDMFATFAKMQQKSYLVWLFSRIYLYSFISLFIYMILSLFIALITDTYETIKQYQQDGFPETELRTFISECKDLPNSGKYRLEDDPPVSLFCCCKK

For this assay, the target named is Mucolipin-3 (Homo sapiens) (UniProt Q8TDD5). Put plainly: activators of mucolipin-3 cation channel – cell-based, HEK293 TRPML3-YFP, Fluo-8 calcium fluorescence, 3 µM, primary screen (AID 1448).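 Also: 0% = DMSO only wells and 100% = carbachol wells.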 To be noted: at 3 µM, stronger effect = higher value, 100% = the carbachol control signal. A digest of the protocol: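 Material: TRPML3-YFP stable HEK293 cells | Dosing: One concentration, 3 µM nominal, 0.3% DMSO | Timing: 125 s total fluorescence read per well | Technique: Fluo-8 calcium dye fluorescence, ex 470-495, em 515-575 nm | Measure: Percent activation from peak-to-basal fluorescence ratio, scaled between DMSO and carbachol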
Take `Cc1cccn2c(=O)c(/C=C3\SC(=S)N(CC(C)C)C3=O)c(NCCCOC(C)C)nc12`: the activation is 0.65%. In the case of `CCCN(C(=O)CSc1nnnn1C)c1c(N)n(Cc2ccccc2)c(=O)[nH]c1=O`, the activation is -0.23%.

Consider `CC1=CC(C)(C)N(C(=O)CSc2nnc(-c3ccccc3)o2)c2ccc(C)cc21`, for which the activation is 23.2% (active). With `CC1CCCC(C)N1C(=O)CN1CCN(c2nc(-c3ccc(F)cc3)cs2)CC1` (configuration not stated), the activation was 12.9% (active). Take `NS(=O)(=O)c1ccc(NC(=S)NNC(=O)c2cccs2)cc1`: the activation is -0.19%. As to `Cc1nn(C)cc1N1C(=O)c2cccc3c(N)ccc(c23)C1=O`, the activation was 16.9% (active). Take `O=[N+]([O-])c1cc(S(=O)(=O)Nc2cccc(Cl)c2)ccc1N=Nc1c(O)[nH]c2ccccc12`: the activation is 0.58%. For the compound `O=C(CSc1nncn1-c1cccnc1)N1CCOCC1`, the activation was 0.63%.

With `Cc1cccc(OCC(=O)NC(=S)Nc2ccccc2N2CCOCC2)c1`, the activation is 0.19%. `Cc1nnc(N/N=C/C2CC=CCC2)[nH]c1=O` (configuration not stated): the activation was 1.13%. In the case of `COc1ccc(C[C@H]2CN3C(=NC[C@H]3C)N2CCNC(=O)CCC2CCCCC2)cc1`, the activation was 0.4%. Take `O=C1/C(=C/c2cccs2)SC(=S)N1C1CCS(=O)(=O)C1` (configuration not stated): the activation was 0.54%. With `CCN(CC)c1ccc(C(=O)c2cnc(/N=C/N(C)C)s2)cc1`, the activation is -0.38%.

On to `CN(CC(=O)Nc1cccc(F)c1)CC(=O)Nc1cccc([N+](=O)[O-])c1`, for which the activation is 26.9% (active). The same measure for `O=C(CSc1nnc2n1CCCN2)c1ccccc1`: 0.51%; for `COc1ccc(F)cc1S(=O)(=O)N1CCCCC1`: 0.95%; for `CCOCC(=O)Nc1ncc(S(=O)(=O)c2ccc([N+](=O)[O-])cc2)s1`: 2.38%.

`COC(=O)CCC(=O)N1CCCC(CO)(Cc2ccccc2)C1` (configuration not stated): the activation is 0.26%.

In the case of `O=S(=O)(N1CCCCC1)N1CCNCC1`, the activation is 0.7%. The same measure for `O=C(Nc1ccccc1N1CCOCC1)c1csc2c1CCCC2`: -1.45%; for `COc1ccc(-c2noc(CN(C)S(=O)(=O)c3ccc(C)cc3)n2)cc1`: 138% (active); for `COc1cc(N/C=C2\CC(=O)NC(C)=C2C#N)cc(OC)c1OC`: 0.7%. On to `COc1cc(OC)cc(/C(N)=N/O)c1`, for which the activation was 0.62%. For `COc1cc(NC(=O)c2ccccc2NS(=O)(=O)c2ccc(Cl)s2)cc(OC)c1`, the activation is 12.1% (active). Consider `Nc1scc[n+]1Cc1cccc2cccnc12`, for which the activation is 0.56%.

Consider `Cc1ccc(NC(=O)CN(C)CC(=O)Nc2cccc(F)c2)cc1[N+](=O)[O-]`, for which the activation was 4.13%.

For the compound `CCN1CCN(CCNC(=O)c2ccc(/C=C3/Sc4ccccc4N(Cc4cccc(C)c4)C3=O)cc2)CC1`, the activation was 1.89%. Regarding `O=C(CN1CCN(c2nc(-c3ccccc3)cs2)CC1)NCc1ccc2c(c1)OCO2`, the activation was 0.02%. The same measure for `O=[N+]([O-])/C=C1\CCCCCN1`: 0.64%; for `CCCC(=O)Nc1ccc2c(c1)nc(CCNC(=O)c1ccco1)n2C`: 0.81%. Under `COc1cccc(NC(=O)CN2CCN(c3nc(-c4cccc(OC)c4)cs3)CC2)c1` stands 0.54%; under `Cc1ccnc(NC(=O)c2ccc(Cl)c([N+](=O)[O-])c2)c1`, 0.05%; under `COc1ccc(Cl)cc1N(CC(=O)N1CCCCC1)S(C)(=O)=O`, 56.7% (active).

`CCC(C(=O)OCC(=O)Nc1ccc(C(=O)Nc2ccc(OC)cc2)cc1)c1ccccc1` (configuration not stated): the activation was 1.2%. Under `CCN1/C(=C/c2ccc3ccc(C)cc3[n+]2CC)Sc2ccccc21` stands 12.7% (active); under `COc1cccc2c(=O)n(CC(=O)N3CCCCCC3)ccc12`, 0.82%; under `CCN(CC)S(=O)(=O)c1cc([N+](=O)[O-])ccc1N=Nc1c(O)n(C)c2ccccc12`, 0.98%.

Turning to `Cc1ccccc1C(=O)NNC(=O)CN1C(=O)c2ccccc2C1=O`, the activation was 1.17%. The same measure for `Cc1nn(-c2cc(Cl)ccc2N)c(=O)c2ccccc12`: 0.26%; for `CC(CC(=O)C1C(C)C=CCC1(C)C)NNC(N)=O` (configuration not stated): 0.6%.

For the compound `CCC(C(=O)Nc1ccc(C(C)C)cc1)c1ccccc1` (configuration not stated), the activation was 15.7% (active).

Regarding `CCn1c(CSc2ncccn2)nnc1SCC(=O)N1c2ccccc2CC1C` (configuration not stated), the activation was -0.71%. Take `O=S(=O)(Nc1ccccc1N1CCOCC1)c1ccc(Cl)s1`: the activation was 98.9% (active).

As for `Cc1ccc2c(c1)-c1c(ssc1=S)C(C)(C)N2C(=O)CN1C(=O)c2ccccc2C1=O`, the activation was -0.04%. As to `Cc1ccc(N2C(=O)C3CC3C2=O)cc1` (configuration not stated), the activation is 0.72%. Consider `Cc1cccc(NC(=O)CN2C(=O)c3ccccc3C2=O)c1C`, for which the activation was 1.15%. In the case of `Cn1ccc(NC(=O)Nc2ccc(Cl)cc2)n1`, the activation was 1.03%. For `COc1ccc(S(=O)(=O)N2CCOCC2)c(C)c1C`, the activation is 0.66%. In the case of `O=C(COC(=O)c1ccc(NS(=O)(=O)c2cccs2)cc1O)Nc1ccc(F)cc1`, the activation was 0.82%. As for `CCS(=O)(=O)Nc1ccc(C2=NN(C(C)=O)C(c3cccs3)C2)cc1` (configuration not stated), the activation is 0.2%. Take `CCn1c(Cc2ccccc2)nnc1SCC(=O)Nc1ccccc1`: the activation was -0.27%.

On to `CCN(CC)C(=O)CSc1nc2ccccc2n1CC(=O)N1CCN(c2ccccc2OC)CC1`, for which the activation was -0.02%. Regarding `NNC(=O)c1cccc(COCC(F)(F)C(F)F)c1`, the activation is 0.05%.

As for `CC1=CC(C)(C)N(C(=O)CSc2nccn2C)c2cc(C)ccc21`, the activation is -1.12%. Under `COC(=O)c1ccc(NC(=O)c2ccccc2NS(=O)(=O)c2ccccc2)cc1` stands 11.1%; under `C/C(=N\Nc1nc(N2CCOCC2)nc(N2CCOCC2)n1)c1ccc([N+](=O)[O-])cc1`, 0.78%. Consider `CCOC(=O)c1c(-c2ccccc2)csc1NC(=S)NC(=O)c1ccccc1`, for which the activation is -0.33%. The same measure for `Cc1[nH]c2c(C(=O)N3CCCC(CCC(=O)NCc4ccccc4F)C3)cccc2c1C` (configuration not stated): -0.04%. With `NS(=O)(=O)c1ccc(NC(=O)COC(=O)c2ccc(Cl)nc2)cc1`, the activation was 0.29%. `CN(Cc1nc(-c2cnccn2)no1)Cc1n[nH]c2c1CCCCC2`: the activation is 0.69%.

As for `CCCCCCCCCCOC(=O)C[N+](C)(C)CC1CCCCC1O` (configuration not stated), the activation is -0.99%. Under `CN(CCc1ccccn1)S(=O)(=O)c1ccc2c3c(cccc13)C(=O)N2` stands 0.24%.
